Test results taken from ChEMBL document CHEMBL1649154, “Antibiotic susceptibility and characteristics of Neisseria meningitidis isolates from the African meningitis belt, 2000 to 2006: phenotypic and genotypic perspectives” (2009).
In brackets after ≈: the same amount, converted by molar mass.

Columns and labels:
Format in all cases: functional
Neisseria meningitidis [1] = test: Antibacterial activity against Beta-lactamase-negative Neisseria meningitidis assessed as percent intermediate isolates by Etest method
Procedure, shortened: (§1)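 Serogroup A reference strain OR173/87 included for quality control. Isolates were classed susceptible, intermediate or resistant using breakpoints drawn from several organizations.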

Neisseria meningitidis [2] = test: Antibacterial activity against Beta-lactamase-negative Neisseria meningitidis by Etest method
Neisseria meningitidis [3] = test: Antibacterial activity against Beta-lactamase-negative Neisseria meningitidis assessed as percent susceptible isolates by Etest method; procedure, shortened: as §1
Neisseria meningitidis [4] = test: Antibacterial activity against Beta-lactamase-negative Neisseria meningitidis assessed as percent resistant isolates by Etest method
Procedure, shortened: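 Isolates were classed resistant using breakpoints drawn from several organizations. Serogroup A reference strain OR173/87 was included for quality control.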

CO/N=C(\C(=O)N[C@@H]1C(=O)N2C(C(=O)O)=C(CSc3nc(=O)c(O)nn3C)CS[C@H]12)c1csc(N)n1 [CEFTRIAXONE]
Activity (Neisseria meningitidis [1]): 0%
MIC (Neisseria meningitidis [2]): < 0.002 µg/mL
MIC50 (Neisseria meningitidis [2]): < 0.002 µg/mL
MIC90 (Neisseria meningitidis [2]): < 0.002 µg/mL
Activity (Neisseria meningitidis [3]): 100%

CC1(C)S[C@@H]2[C@H](NC(=O)Cc3ccccc3)C(=O)N2[C@H]1C(=O)O [PENICILLIN G]
Activity (Neisseria meningitidis [4]): 0%
Activity (Neisseria meningitidis [1]): 2%
MIC50 (Neisseria meningitidis [2]): 0.047 µg/mL (≈ 0.141 µM)
MIC90 (Neisseria meningitidis [2]): 0.094 µg/mL (≈ 0.281 µM)
Activity (Neisseria meningitidis [3]): 98%

CN(C)[C@@H]1C(O)=C(C(N)=O)C(=O)[C@@]2(O)C(O)=C3C(=O)c4c(O)cccc4[C@@](C)(O)[C@H]3C[C@@H]12 [TETRACYCLINE]
Activity (Neisseria meningitidis [4]): 52%
Activity (Neisseria meningitidis [1]): 0%
MIC50 (Neisseria meningitidis [2]): 2 µg/mL (≈ 4.5 µM)
MIC90 (Neisseria meningitidis [2]): 4 µg/mL (≈ 9 µM)
Activity (Neisseria meningitidis [3]): 48%

CO[C@H]1/C=C/O[C@@]2(C)Oc3c(C)c(O)c4c(O)c(c(/C=N/N5CCN(C)CC5)c(O)c4c3C2=O)NC(=O)/C(C)=C\C=C\[C@H](C)[C@H](O)[C@@H](C)[C@@H](O)[C@@H](C)[C@H](OC(C)=O)[C@@H]1C [RIFAMPIN]
Activity (Neisseria meningitidis [4]): 0%
Activity (Neisseria meningitidis [1]): 1%
MIC50 (Neisseria meningitidis [2]): 0.064 µg/mL (≈ 0.0778 µM)
MIC90 (Neisseria meningitidis [2]): 0.125 µg/mL (≈ 0.152 µM)
Activity (Neisseria meningitidis [3]): 99%

CC[C@H]1OC(=O)[C@H](C)[C@@H](O[C@H]2C[C@@](C)(OC)[C@@H](O)[C@H](C)O2)[C@H](C)[C@@H](O[C@@H]2O[C@H](C)C[C@H](N(C)C)[C@H]2O)[C@](C)(O)C[C@@H](C)C(=O)[C@H](C)[C@@H](O)[C@]1(C)O [ERYTHROMYCIN]
Activity (Neisseria meningitidis [4]): 74%
Activity (Neisseria meningitidis [1]): 0%
MIC (Neisseria meningitidis [2]): 0.032 µg/mL (≈ 0.0436 µM)
MIC50 (Neisseria meningitidis [2]): 0.75 µg/mL (≈ 1.02 µM)
MIC90 (Neisseria meningitidis [2]): 1 µg/mL (≈ 1.36 µM)
Activity (Neisseria meningitidis [3]): 26%

CC1(C)S[C@@H]2[C@H](NC(=O)[C@H](N)c3ccccc3)C(=O)N2[C@H]1C(=O)O [AMPICILLIN]
Activity (Neisseria meningitidis [4]): 0%
Activity (Neisseria meningitidis [1]): 1%
MIC50 (Neisseria meningitidis [2]): 0.064 µg/mL (≈ 0.183 µM)
MIC90 (Neisseria meningitidis [2]): 0.094 µg/mL (≈ 0.269 µM)
Activity (Neisseria meningitidis [3]): 99%

O=C(O)c1cn(C2CC2)c2cc(N3CCNCC3)c(F)cc2c1=O [CIPROFLOXACIN]
Activity (Neisseria meningitidis [1]): 0%
MIC50 (Neisseria meningitidis [2]): 0.004 µg/mL (≈ 0.0121 µM)
MIC90 (Neisseria meningitidis [2]): 0.004 µg/mL (≈ 0.0121 µM)
Activity (Neisseria meningitidis [3]): 100%

CO/N=C(\C(=O)N[C@@H]1C(=O)N2C(C(=O)O)=C(COC(N)=O)CS[C@H]12)c1ccco1 [CEFUROXIME]
Activity (Neisseria meningitidis [4]): 0%
Activity (Neisseria meningitidis [1]): 1%
MIC50 (Neisseria meningitidis [2]): 0.047 µg/mL (≈ 0.111 µM)
MIC90 (Neisseria meningitidis [2]): 0.094 µg/mL (≈ 0.221 µM)
Activity (Neisseria meningitidis [3]): 99%

CC1(C)S[C@@H]2[C@H](NC(=O)COc3ccccc3)C(=O)N2[C@H]1C(=O)O [PENICILLIN V]
Activity (Neisseria meningitidis [4]): 1%
Activity (Neisseria meningitidis [1]): 0%
MIC (Neisseria meningitidis [2]): 0.016 µg/mL (≈ 0.0457 µM)
MIC50 (Neisseria meningitidis [2]): 0.19 µg/mL (≈ 0.542 µM)
MIC90 (Neisseria meningitidis [2]): 0.38 µg/mL (≈ 1.08 µM)
Activity (Neisseria meningitidis [3]): 99%

O=C(N[C@H](CO)[C@H](O)c1ccc([N+](=O)[O-])cc1)C(Cl)Cl [CHLORAMPHENICOL]
Activity (Neisseria meningitidis [1]): 0%
MIC50 (Neisseria meningitidis [2]): 0.75 µg/mL (≈ 2.32 µM)
MIC90 (Neisseria meningitidis [2]): 1 µg/mL (≈ 3.09 µM)
Activity (Neisseria meningitidis [3]): 100%

Nc1ccc(S(=O)(=O)Nc2ncccn2)cc1 [SULFADIAZINE]
Activity (Neisseria meningitidis [4]): 94%
Activity (Neisseria meningitidis [1]): 6%
MIC50 (Neisseria meningitidis [2]): > 256 µg/mL
MIC90 (Neisseria meningitidis [2]): > 256 µg/mL
Activity (Neisseria meningitidis [3]): 0%
